This note sets out measurements from ChEMBL document CHEMBL1131251, “Inhibition of in vitro and in vivo HIV replication by a distamycin analogue that interferes with chemokine receptor function: a candidate for chemotherapeutic and microbicidal application” (J Med Chem, 1998).

One may read the inhibition as the relative decrease from the control value, in per cent.

What all share (details): HEK293; concentration not given here
Assay [1] deals with C-C chemokine receptor type 5 (Homo sapiens) (UniProt P51681). Briefly: The compound was tested for inhibition of Chemokine (MIP-1Alpha) binding against C-C chemokine receptor type 5 transfected in HEK 293 cells. Format: cell-based. In outline:
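Competition binding in HEK-293 cells transfected with the named receptor, at 1 × 10^6 cells/mL in RPMI 1640 with 1% BSA and 5 mM HEPES pH 8.0. Cells were mixed with 0.2 ng/assay radiolabeled chemokine plus test compound at a single concentration of 200 μM, rotated 45 min at room temperature, then spun through a 10% sucrose/PBS cushion. Cell-bound radioactivity was gamma-counted; triplicates, n ≥ 2; t-test against a drug-free control.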

Assay [2] shares this target. Nature of the assay: The compound was tested for inhibition of Chemokine (MIP-1Beta) binding against C-C chemokine receptor type 5 transfected in HEK 293 cells. Format: cell-based. In outline: (§1)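 CCR5 stably transfected HEK-293 cells at 1 × 10^6 cells/mL in RPMI 1640, 1% BSA, 5 mM HEPES pH 8.0. Constant radiolabeled chemokine (0.2 ng/assay) plus competitor at a single 200 μM concentration. Rotated 45 min at room temperature, spun through a 10% sucrose/PBS cushion, and cell-bound radioactivity gamma-counted. Inhibition measured against a drug-free control; triplicate, n ≥ 2.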

For assay [3] the target is unchanged. Nature of the assay: The compound was tested for inhibition of Chemokine (RANTES) binding against C-C chemokine receptor type 5 transfected in HEK 293 cells. Format: cell-based. In outline: as §1
For assay [4], the system named is CXCR2 (Homo sapiens). Briefly: The compound was tested for inhibition of Chemokine r (IL-8) binding against CXCR2 transfected in HEK 293 cells.
For assay [5], the system named is CXCR2 (Homo sapiens). Nature of the assay: The compound was tested for inhibition of Chemokine (IL-8) binding against CXCR2 transfected in HEK 293 cells.

Chain of C-C chemokine receptor type 5 (Homo sapiens) (P51681 whole entry, looked up): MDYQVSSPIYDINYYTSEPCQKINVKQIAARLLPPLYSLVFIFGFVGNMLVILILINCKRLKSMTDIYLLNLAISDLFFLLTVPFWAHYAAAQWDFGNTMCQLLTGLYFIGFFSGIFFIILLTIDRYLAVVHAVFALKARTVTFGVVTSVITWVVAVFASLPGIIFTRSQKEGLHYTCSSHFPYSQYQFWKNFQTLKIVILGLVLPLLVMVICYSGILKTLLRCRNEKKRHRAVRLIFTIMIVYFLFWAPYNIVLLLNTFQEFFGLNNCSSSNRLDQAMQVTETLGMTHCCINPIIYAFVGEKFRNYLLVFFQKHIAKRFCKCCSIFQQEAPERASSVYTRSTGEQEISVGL

As for `Cn1cc(N)cc1C(=O)Nc1ccc(S(=O)(=O)O)c2cc(S(=O)(=O)O)ccc12`, the inhibition in assay [1] is 9.5%; in assay [2], 6.6%; in assay [3] it was -1%; with CXCR2 (Homo sapiens) [4], 0.3%.
For `Cn1cc(NC(=O)c2cc(NC(=O)Nc3c[nH]c(C(=O)Nc4cc(C(=O)Nc5ccc(S(=O)(=O)O)c6cccc(S(=O)(=O)O)c56)n(C)c4)c3)c[nH]2)cc1C(=O)Nc1ccc(S(=O)(=O)O)c2cccc(S(=O)(=O)O)c12`, the results for the inhibition (in assay [1]; in assay [3]; with CXCR2 (Homo sapiens) [5]) were 6.5%, -3.1% and 5.4%, respectively.
